Columns and labels:
[1] = Lipophilicity, logP of the compound by UPLC-MS method; format: physicochemical; conditions: octanol/water
In short: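 LogP measured by UPLC on a BEH C18 column (2.1 × 100 mm, 1.7 µm, with C18 pre-column) coupled to an ESI tandem quadrupole MS. The method was calibrated with reference compounds of established logP values.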

[2] = biological target: T1, GABA transporter 4 (Mus musculus, UniProt P31650); assay: Inhibition of mouse GAT4 expressed in HEK293 cell line assessed as inhibition of [3H]GABA uptake measured after 35 mins by liquid scintillation method; format: cell-based
T1 sequence (P31650 whole entry): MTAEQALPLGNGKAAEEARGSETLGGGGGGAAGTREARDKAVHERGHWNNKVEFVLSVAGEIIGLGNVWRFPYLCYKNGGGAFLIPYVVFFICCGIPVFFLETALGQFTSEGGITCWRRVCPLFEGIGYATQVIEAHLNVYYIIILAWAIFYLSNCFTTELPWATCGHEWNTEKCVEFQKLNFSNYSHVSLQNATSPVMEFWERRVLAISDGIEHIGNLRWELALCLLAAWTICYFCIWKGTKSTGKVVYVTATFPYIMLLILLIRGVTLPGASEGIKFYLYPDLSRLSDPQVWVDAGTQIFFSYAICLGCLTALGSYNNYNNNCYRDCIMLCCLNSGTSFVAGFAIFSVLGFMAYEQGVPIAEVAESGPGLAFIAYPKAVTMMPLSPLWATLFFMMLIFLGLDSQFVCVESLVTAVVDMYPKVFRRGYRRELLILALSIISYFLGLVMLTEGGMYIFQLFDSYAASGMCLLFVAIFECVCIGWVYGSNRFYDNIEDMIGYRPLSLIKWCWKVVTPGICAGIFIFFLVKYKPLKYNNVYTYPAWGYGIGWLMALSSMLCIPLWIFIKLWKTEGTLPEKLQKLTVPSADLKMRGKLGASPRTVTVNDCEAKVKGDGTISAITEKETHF
In short: (§1)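 Otherwise, the remaining uptake at 100 µM is reported as a percentage. Values without SEM come from a single triplicate experiment.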

[3] = biological target: Sodium- and chloride-dependent GABA transporter 1 (Mus musculus) (UniProt P31648); assay: Displacement of [3H]NO711 from mouse GAT1 expressed in HEK293 cells at 100 uM measured after 40 mins of incubation by LC-ESI-MS-MS method; format: cell-based; conditions: in the assay text read “NO711” for “[3H]NO711”
In short: (§2)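 Competitive MS Binding Assay for mGAT1 using NO-711 as a nonlabeled marker, quantified by LC–ESI–MS–MS. Compounds were screened at 100 µM. […] Otherwise, the percentage of remaining binding at 100 µM is given.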

[4] = biological target: T2, Sodium- and chloride-dependent GABA transporter 1 (Mus musculus, UniProt P31648); assay: Inhibition of mouse GTA 1 receptor
[5] = biological target: T3, GABA transporter 3 (Mus musculus, UniProt P31649); assay: Inhibition of mouse GTA 3 receptor
T3 sequence (P31649 whole entry): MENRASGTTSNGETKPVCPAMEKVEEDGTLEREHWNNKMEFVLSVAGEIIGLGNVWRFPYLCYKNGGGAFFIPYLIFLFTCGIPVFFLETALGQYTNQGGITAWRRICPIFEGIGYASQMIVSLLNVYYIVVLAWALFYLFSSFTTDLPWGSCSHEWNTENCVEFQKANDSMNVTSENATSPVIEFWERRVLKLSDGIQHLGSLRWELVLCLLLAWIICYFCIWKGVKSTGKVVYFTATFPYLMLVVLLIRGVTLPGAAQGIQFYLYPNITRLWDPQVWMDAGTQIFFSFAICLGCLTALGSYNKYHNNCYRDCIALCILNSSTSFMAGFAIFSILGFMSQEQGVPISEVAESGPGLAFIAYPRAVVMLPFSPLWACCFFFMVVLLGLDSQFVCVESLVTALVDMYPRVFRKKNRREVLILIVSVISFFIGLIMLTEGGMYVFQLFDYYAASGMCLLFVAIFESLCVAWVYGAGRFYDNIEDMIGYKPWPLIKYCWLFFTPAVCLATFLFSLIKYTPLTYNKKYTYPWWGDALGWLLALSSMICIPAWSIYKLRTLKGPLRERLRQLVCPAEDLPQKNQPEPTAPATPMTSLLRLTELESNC

[6] = biological target: T1, GABA transporter 4; assay: Inhibition of mouse GTA4 receptor
[7] = biological target: T2, Sodium- and chloride-dependent GABA transporter 1; assay: Inhibition of mouse GAT1 expressed in HEK293 cell line assessed as inhibition of [3H]GABA uptake measured after 35 mins by liquid scintillation method; format: cell-based; in short: as §1
[8] = biological target: T2, Sodium- and chloride-dependent GABA transporter 1; assay: Displacement of [3H]NO711 from mouse GAT1 expressed in HEK293 cells measured after 40 mins of incubation by LC-ESI-MS-MS method; format: cell-based; conditions: in the assay text read “unlabelled NO711” for “[3H]NO711”; in short: as §2
[9] = biological target: Sodium- and chloride-dependent GABA transporter 1 (Mus musculus) (UniProt P31648); assay: Inhibition of mouse GAT1 expressed in HEK293 cell line assessed as inhibition of [3H]GABA uptake at 100 uM measured after 35 mins by liquid scintillation method; values are per cent of control

logP ([1]; read-out: logP)	IC50 [2] [µM]	residual activity [3] [%]	IC50 [7] [µM]	SMILES	further results
5.95	9.55			Cc1ccsc1C(=CCCN(C)C(CC(C)O)C(=O)NCc1ccccc1Cl)c1sccc1C (racemic; form 1) [listing 1 of 2 here]	
		82		Cc1ccsc1C(=CCCN(C)C(CC(C)O)C(=O)NCc1ccccc1)c1sccc1C (racemic; form 1) [listing 1 of 2 here]	
				NCCC(=O)O [BETA-ALANINE]	IC50 [4]: 2950 µM; IC50 [5]: 66.1 µM; IC50 [6]: 110 µM
6.61	6.92		11.5	Cc1ccc(CNC(=O)C(CCN)N(C)CCC=C(c2sccc2C)c2sccc2C)cc1 (stereo unspecified)	Ki [8]: 18.2 µM
6.1	13.8	68	30.2	Cc1ccsc1C(=CCCN(C)C(CCO)C(=O)NC(C)c1ccccc1)c1sccc1C (stereo unspecified)	
	18.6		23.4	Cc1ccsc1C(=CCCN(C)C(CC(C)O)C(=O)NCc1ccccc1)c1sccc1C (racemic; form 2) [listing 1 of 2 here]	logP [1]: 6.22
	13.2		57.5	Cc1ccsc1C(=CCCN(C)C(CC(C)O)C(=O)NCc1ccc(Cl)cc1)c1sccc1C (mixture of isomers) [listing 1 of 2 here]	logP [1]: 6.77
			13.8	Cc1ccsc1C(=CCCN(C)[C@H](CCO)C(=O)NCc1ccccc1Cl)c1sccc1C	Ki [8]: 25.7 µM
		70		Cc1ccsc1C(=CCCN(C)C(CC(C)O)C(=O)NCc1ccc(F)cc1)c1sccc1C (racemic; form 2) [listing 1 of 2 here]	
				Cc1ccsc1C(=CCCN(C)[C@@H]1CCc2onc(O)c2C1)c1sccc1C	IC50 [4]: 7.08 µM; IC50 [5]: > 302 µM; IC50 [6]: > 302 µM
		59		Cc1ccsc1C(=CCCN(C)C(CC(C)O)C(=O)NCc1ccccc1)c1sccc1C (racemic; form 2) [listing 2 of 2 here]	
	85.1			O=C(O)C1=CCCN(CCO/N=C/c2ccccc2-c2ccc(Cl)cc2Cl)C1	
		78		Cc1ccsc1C(=CCCN(C)C(CC(C)O)C(=O)NCc1ccc(F)cc1)c1sccc1C (racemic; form 1) [listing 1 of 2 here]	
5.51	17.8		66.1	Cc1ccsc1C(=CCCN(C)C(CC(C)O)C(=O)NCc1ccc(F)cc1)c1sccc1C (racemic; form 1) [listing 2 of 2 here]	
6.11	5.62		7.59	Cc1ccsc1C(=CCCN(C)C(CCN)C(=O)NCc1ccccc1Cl)c1sccc1C (stereo unspecified)	Ki [8]: 11.7 µM
				O=C1Nc2ccc(-c3cccs3)cc2C1=O	IC50 [4]: > 1000 µM; IC50 [5]: 182 µM; IC50 [6]: 6.31 µM
6.2	7.08	58	12.9	Cc1ccc(CNC(=O)C(CCO)N(C)CCC=C(c2sccc2C)c2sccc2C)cc1 (stereo unspecified)	
6.46	6.17	68	8.71	CC(=O)NCCC(C(=O)NCc1ccccc1Cl)N(C)CCC=C(c1sccc1C)c1sccc1C (stereo unspecified)	
				Cc1ccsc1C(=CCCN(C)C(CC(C)O)C(=O)NCc1ccccc1Cl)c1sccc1C (racemic; form 2) [listing 1 of 2 here]	logP [1]: 5.67; pIC50 ([2]; hek293): 5.02
5.5	6.61		11.5	Cc1ccsc1C(=CCCN(C)C(CCN)C(=O)NCc1ccccc1)c1sccc1C (stereo unspecified)	Ki [8]: 24.5 µM
		88		Cc1ccsc1C(=CCCN(C)C(CC(C)O)C(=O)NCc1ccccc1Cl)c1sccc1C (racemic; form 2) [listing 2 of 2 here]	residual activity [9]: 47%
	29.5		85.1	Cc1ccsc1C(=CCCN(C)C(CC(C)O)C(=O)NCc1ccc(F)cc1)c1sccc1C (racemic; form 2) [listing 2 of 2 here]	
				Cc1ccsc1C(=CCCN(C)[C@H]1CCc2onc(O)c2C1)c1sccc1C	IC50 [4]: 7.08 µM; IC50 [5]: > 302 µM; IC50 [6]: > 302 µM

logP ([1]; read-out: logP)	IC50 [2] [µM]	residual activity [3] [%]	IC50 [7] [µM]	SMILES	further results
5.99	28.8			Cc1ccsc1C(=CCCN(C)C(CC(C)O)C(=O)NCc1ccc(Cl)cc1)c1sccc1C (stereo in doubt) [listing 1 of 2 here]	
		90		Cc1ccsc1C(=CCCN(C)C(CC(C)O)C(=O)NCc1ccc(Cl)cc1)c1sccc1C (stereo in doubt) [listing 2 of 2 here]	residual activity [9]: 63%
		79		Cc1ccc(CNC(=O)C(CC(C)O)N(C)CCC=C(c2sccc2C)c2sccc2C)cc1 (racemic) [listing 1 of 2 here]	
				Cc1ccsc1C(=CCCN(C)[C@@H](CO)C(=O)NCc1ccc(Cl)cc1)c1sccc1C	Ki [8]: 87.1 µM
		85		Cc1ccsc1C(=CCCN(C)C(CC(C)O)C(=O)NCc1ccccc1Cl)c1sccc1C (racemic; form 1) [listing 2 of 2 here]	residual activity [9]: 51%
	17	92	13.5	Cc1ccsc1C(=CCCN(C)C(CO)C(=O)NCc1ccc(C(F)(F)F)cc1)c1sccc1C (stereo unspecified)	
	5.01		2510	NCC(O)C(=O)O (stereo unspecified)	
				CN(CCC=C(c1ccccc1)c1ccccc1)C(CCN)C(=O)NCc1ccccc1Cl (stereo unspecified)	IC50 [5]: 10 µM
		91		Cc1ccsc1C(=CCCN(C)C(CC(C)O)C(=O)NCc1ccc(Cl)cc1)c1sccc1C (mixture of isomers) [listing 2 of 2 here]	
		72		Cc1ccc(CNC(=O)C(CC(C)O)N(C)CCC=C(c2sccc2C)c2sccc2C)cc1 (stereo in doubt) [listing 1 of 2 here]	
			20.4	Cc1ccsc1C(=CCCN(C)[C@H](CO)C(=O)NCc1ccc(Cl)cc1)c1sccc1C	Ki [8]: 18.6 µM
5.71	10.2	60	15.8	Cc1ccsc1C(=CCCN(C)C(CCO)C(=O)NCc1ccccc1)c1sccc1C (stereo unspecified)	
5.64	3.89		13.2	Cc1ccsc1C(=CCCN(C)C(CC(C)O)C(=O)NCc1ccccc1)c1sccc1C (racemic; form 1) [listing 2 of 2 here]	
5.85	8.13		9.33	Cc1ccsc1C(=CCCN(C)C(CCN)C(=O)NCc1ccc(Cl)cc1)c1sccc1C (stereo unspecified)	Ki [8]: 20 µM
6.15	7.08		25.1	Cc1ccc(CNC(=O)C(CC(C)O)N(C)CCC=C(c2sccc2C)c2sccc2C)cc1 (stereo in doubt) [listing 2 of 2 here]	
6.45	7.59		11.7	Cc1ccsc1C(=CCCN(C)C(CCN)C(=O)NCc1ccc(F)cc1)c1sccc1C (stereo unspecified)	Ki [8]: 21.9 µM
6.37	8.71	71	12.3	Cc1ccsc1C(=CCCN(C)C(CCO)C(=O)NCc1ccc(F)cc1F)c1sccc1C (stereo unspecified)	
6.26	20.9	46	35.5	Cc1ccsc1C(=CCCN(C)C(CO)C(=O)NCc1ccccc1)c1sccc1C (stereo unspecified)	
5.87	11	70	15.5	Cc1ccsc1C(=CCCN(C)C(CCO)C(=O)NCc1ccc(F)cc1)c1sccc1C (stereo unspecified)	
6.38	7.41	81	9.33	Cc1ccsc1C(=CCCN(C)C(CCO)C(=O)NCc1ccc(Cl)cc1)c1sccc1C (stereo unspecified)	
	> 302		7.08	Cc1ccsc1C(=CCCN(C)C1CCc2onc(O)c2C1)c1sccc1C (stereo unspecified)	
	5.5		12.3	Cc1ccc(CNC(=O)C(CC(C)O)N(C)CCC=C(c2sccc2C)c2sccc2C)cc1 (racemic) [listing 2 of 2 here]	

From ChEMBL document CHEMBL4765247, “Novel mouse GABA uptake inhibitors with enhanced inhibitory activity toward mGAT3/4 and their effect on pain threshold in mice” (Eur J Med Chem, 2020)
